One assay concerns L1210. The assay can be described thus: Compound was evaluated for its cytotoxicity against the L1210 murine leukemia cell culture. The class given is functional. Conditions: Mus musculus, read-out: ID50 (the source's name).
The test system of assay [1] is Mus musculus. The assay can be described thus: In vivo antitumor activity was evaluated against L1210 leukemia implanted mice by measuring percent increase in life span after intraperitoneal administration of compound at 0.06 mg/kg. The assay is classed as functional. The procedure, abridged: (§1)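 Male B6D2F1J mice, five per group, were implanted ip with 10^5 L1210 cells on day 0. Treatment began on day 1. Drug was given ip in sterile water, twice daily on days 1-4 and 7-10, and as a single double-dose injection on days 5 and 6. Survival was recorded in days (range, and median treated/control), with % ILS derived from it. Body-weight change at 7 days was also recorded.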

Assay [2] relates to Mus musculus. The assay is described as follows: In vivo antitumor activity was evaluated against L1210 leukemia implanted mice by measuring percent increase in life span after intraperitoneal administration of compound at 0.12 mg/kg. The assay is classed as functional. In short, it runs like this: (§2)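 Male B6D2F1J mice, five per group, were inoculated ip with 10^5 L1210 cells on day 0. Treatment began on day 1, given ip in sterile water twice daily on days 1-4 and 7-10, with a single double-dose injection on each of days 5 and 6. Read-outs were percent body weight change over 7 days, survival range in days, treated/control median survival, and percent increase in life span.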

Assay [3] concerns Mus musculus. The assay is described as follows: In vivo antitumor activity was evaluated against L1210 leukemia implanted mice by measuring percent increase in life span after intraperitoneal administration of compound at 0.24 mg/kg. The assay is classed as functional. In short, it runs like this:
as §1

Assay [4] has as its system Mus musculus. The assay is described as follows: In vivo antitumor activity was evaluated against L1210 leukemia implanted mice by measuring T/C median after intraperitoneal administration of compound at 0.12 mg/kg; T/C median=14/8. The assay is classed as functional. The procedure, abridged:
as §2

The test system of assay [5] is Mus musculus. The assay can be described thus: In vivo antitumor activity was evaluated against L1210 leukemia implanted mice by measuring T/C median after intraperitoneal administration of compound at 0.24 mg/kg; T/C median=19/8. The assay is classed as functional. In short, it runs like this:
as §1

In assay [6] the test system is Mus musculus. The assay is described as follows: In vivo antitumor activity was evaluated against L1210 leukemia implanted mice by measuring 7-day weight change after intraperitoneal administration of compound at 0.06 mg/kg. The class given is functional. In short, it runs like this: (§3)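 Groups of five male B6D2F1J mice were inoculated ip with 10^5 L1210 cells on day 0. Starting day 1, drug in sterile water was given ip bid on days 1-4 and 7-10, with a single double-dose injection on days 5 and 6. Percent body-weight change was recorded at day 7, along with survival range, median T/C and ILS.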

Assay [7] relates to Mus musculus. The assay is described as follows: In vivo antitumor activity was evaluated against L1210 leukemia implanted mice by measuring 7-day weight change after intraperitoneal administration of compound at 0.12 mg/kg. The assay is classed as functional. In short, it runs like this:
as §2

Assay [8] relates to Mus musculus. The assay can be described thus: In vivo antitumor activity was evaluated against L1210 leukemia implanted mice by measuring 7-day weight change after intraperitoneal administration of compound at 0.24 mg/kg. The class given is functional. In short, it runs like this:
as §3

For assay [9], the system named is Mus musculus. The assay is described as follows: In vivo antitumor activity was evaluated against L1210 leukemia implanted mice by measuring number of survival days after intraperitoneal administration of compound at 0.06 mg/kg at a range of 11-13. The class given is functional. The procedure, abridged: as §1
For assay [10], the system named is Mus musculus. The assay can be described thus: In vivo antitumor activity was evaluated against L1210 leukemia implanted mice by measuring number of survival days after intraperitoneal administration of compound at 0.12 mg/kg at a range of 12-15. The assay is classed as functional. In short, it runs like this:
as §2

Assay [11] relates to Mus musculus. The assay can be described thus: In vivo antitumor activity was evaluated against L1210 leukemia implanted mice by measuring number of survival days after intraperitoneal administration of compound at 0.24 mg/kg at a range of 12-20. The assay is classed as functional. The procedure, abridged: as §1
Assay [12] has as its target T1, Dihydrofolate reductase (Mus musculus) (UniProt P00375).
T1 sequence (whole entry): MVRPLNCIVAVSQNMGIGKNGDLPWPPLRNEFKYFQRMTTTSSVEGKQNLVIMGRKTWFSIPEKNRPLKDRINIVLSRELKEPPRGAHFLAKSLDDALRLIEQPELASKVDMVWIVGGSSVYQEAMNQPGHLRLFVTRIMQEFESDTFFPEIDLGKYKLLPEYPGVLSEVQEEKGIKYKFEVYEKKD

In assay [13] the test system is Mus musculus. The assay is described as follows: In vivo antitumor activity was evaluated against L1210 leukemia implanted mice by measuring percent increase in life span after intraperitoneal administration of compound at 16 mg/kg. The class given is functional. The procedure, abridged: as §1
In assay [14] the test system is Mus musculus. The assay is described as follows: In vivo antitumor activity was evaluated against L1210 leukemia implanted mice by measuring percent increase in life span after intraperitoneal administration of compound at 32 mg/kg. The assay is classed as functional. In short, it runs like this:
as §1

Assay [15] concerns Mus musculus. The assay is described as follows: In vivo antitumor activity was evaluated against L1210 leukemia implanted mice by measuring number of survival days after intraperitoneal administration of compound at 32 mg/kg; at a range of 12-16. The class given is functional. The procedure, abridged: as §1
The subject of assay [16] is Mus musculus. The assay is described as follows: In vivo antitumor activity was evaluated against L1210 leukemia implanted mice by measuring T/C median after intraperitoneal administration of compound at 16 mg/kg; T/C median=12/9. The class given is functional. The procedure, abridged:
as §1

Assay [17] concerns Mus musculus. The assay can be described thus: In vivo antitumor activity was evaluated against L1210 leukemia implanted mice by measuring number of survival days after intraperitoneal administration of compound at 16 mg/kg; at a range of 11-14. The assay is classed as functional. The procedure, abridged: as §1
The subject of assay [18] is Mus musculus. The assay is described as follows: In vivo antitumor activity was evaluated against L1210 leukemia implanted mice by measuring 7-day weight change after intraperitoneal administration of compound at 32 mg/kg. The class given is functional. In short, it runs like this: as §3
For assay [19], the system named is Mus musculus. The assay can be described thus: In vivo antitumor activity was evaluated against L1210 leukemia implanted mice by measuring 7-day weight change after intraperitoneal administration of compound at 16 mg/kg. The class given is functional. The procedure, abridged: as §3
Assay [20] deals with Mus musculus. The assay is described as follows: In vivo antitumor activity was evaluated against L1210 leukemia implanted mice by measuring T/C median after intraperitoneal administration of compound at 32 mg/kg; T/C median=13/9. The assay is classed as functional. The procedure, abridged: as §1

On to `Nc1nc(N)c2nc(CNc3ccc(C(=O)N[C@@H](CCC(=O)O)C(=O)O)cc3)cnc2n1` [AMINOPTERIN], for which, in the assay on L1210, the IC50 was determined as 3.1 nM. For the same compound, the Activity with Mus musculus [1] is 50%; in the assay on Mus musculus [2], 75%; with Mus musculus [3] it was 138%. In addition, the Survival days is 14 with Mus musculus [4]; 19 in the assay with Mus musculus [5]; 11 in the assay on Mus musculus [9]; 12 with Mus musculus [10]; 12 in the assay with Mus musculus [11]. The results for the Weight change with Mus musculus [6], in the assay with Mus musculus [7] and in the assay on Mus musculus [8] were 1%, 3% and -12%, respectively. The compound also showed an ID50 in assay [12] of 40 nM.
With `CN(Cc1cnc2nc(N)nc(N)c2n1)c1ccc(C(=O)NC(CS(=O)(=O)O)C(=O)O)cc1` (stereo not drawn), in the assay with L1210, the IC50 was 340 nM. Also, the Activity in the assay on Mus musculus [13] is given as 33%; in the assay on Mus musculus [14], 44%; in the assay with Mus musculus [18], -1%. In addition, the Survival days in the assay on Mus musculus [15] is given as 12; in the assay on Mus musculus [16], 12; with Mus musculus [17] it was 11; in the assay with Mus musculus [20], 13. For the same compound, the Weight change with Mus musculus [19] came out at 2%. The compound also yielded an ID50 in assay [12] of 45 nM.

The values above are taken from ChEMBL document CHEMBL1122647 (J Med Chem, 1984).
